In ChEMBL document CHEMBL2413022, “3-Aryl-4-acyloxyethoxyfuran-2(5H)-ones as inhibitors of tyrosyl-tRNA synthetase: synthesis, molecular docking and antibacterial evaluation” (Bioorg Med Chem, 2013):
Values after ≈ are worked out from the molar mass of the structure shown.

Assays:
Candida albicans = test: Antifungal activity against Candida albicans ATCC 10231 by MTT assay; format: functional
Method in brief: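 LB medium; inoculum about 10⁵ cfu/mL with serially diluted compound (medium-only blank), incubated at 28 °C. MTT in PBS (3 mg/mL) added, 4–5 h at room temperature. Dye extracted 8–10 h in 10% SDS with 5% isopropanol and HCl. OD read at 570 nm, control OD 1.0–2.0; MIC50 from absorbance.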

Pseudomonas aeruginosa = test: Antibacterial activity against Pseudomonas aeruginosa ATCC 27853 by MTT assay; format: functional
Method in brief: (§1)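 LB medium; inoculum about 10⁵ cfu/mL added to serially diluted compound (medium-only blank) and incubated at 37 °C. Then MTT in PBS (3 mg/mL) added, 4–5 h at room temperature. Medium removed, dye extracted 8–10 h in 10% SDS with 5% isopropanol and HCl. Read OD 570 nm, control OD kept at 1.0–2.0; MIC50 taken from absorbance.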

Staphylococcus aureus = test: Antibacterial activity against Staphylococcus aureus ATCC 25923 by MTT assay; format: functional; method in brief: as §1
[1] = Inhibition of Staphylococcus aureus tyrosyl-tRNA synthetase expressed in Escherichia coli using L-[ring-3,5-3H] tyrosine as substrate preincubated for 10 mins by liquid scintillation counting analysis
Method in brief: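 Enzyme purified to about 98% (SDS–PAGE). Aminoacylation at 37 °C, final 100 mM Tris/Cl pH 7.9, 50 mM KCl. TyrRS (0.2 nM) preincubated with a range of inhibitor concentrations for 10 min at room temperature, then pre-warmed mixture added. Aliquots quenched in ice-cold 7% TCA at set intervals, filtered, counted by liquid scintillation.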

Escherichia coli = test: Antibacterial activity against Escherichia coli ATCC 35218 by MTT assay; format: functional; method in brief: as §1

| Structure (SMILES) | MIC50 (Candida albicans) [µg/mL] | MIC50 (Pseudomonas aeruginosa) [µg/mL] | MIC50 (Staphylococcus aureus) [µg/mL] | IC50 [1] [µM] | MIC50 (Escherichia coli) [µg/mL] |
| --- | --- | --- | --- | --- | --- |
| O=C(Cc1cccc(Cl)c1)OCCOC1=C(c2ccc(Cl)cc2)C(=O)OC1 | 2.5 (≈ 6.14 µM) | 2.5 (≈ 6.14 µM) | 5.2 (≈ 12.8 µM) | 1.1 | 7.6 (≈ 18.7 µM) |
| O=C1OCC(OCCOC(=O)c2ccccc2Cl)=C1c1ccccc1 | > 100 | 52.7 (≈ 147 µM) | 72.9 (≈ 203 µM) | 56.8 | 17.9 (≈ 49.9 µM) |
| O=C(Cc1ccc(O)cc1)OCCOC1=C(c2ccc(Cl)cc2)C(=O)OC1 | > 100 | 15.5 (≈ 39.9 µM) | 27.4 (≈ 70.5 µM) | 7.9 | > 100 |
| O=C(Cc1cccc(Cl)c1)OCCOC1=C(c2ccccc2)C(=O)OC1 | > 100 | 83.1 (≈ 223 µM) | > 100 | > 100 | > 100 |
| Cc1ccc(C(=O)OCCOC2=C(c3ccccc3)C(=O)OC2)cc1 | 23.4 (≈ 69.2 µM) | 37.7 (≈ 111 µM) | 18.3 (≈ 54.1 µM) | 17.8 | > 100 |
| O=C(Cc1ccc(F)cc1)OCCOC1=C(c2ccccc2)C(=O)OC1 | > 100 | > 100 | 16.5 (≈ 46.3 µM) | 93.6 | > 100 |
| O=C1OCC(OCCOC(=O)c2ccccc2[N+](=O)[O-])=C1c1ccccc1 | > 100 | 35.5 (≈ 96.1 µM) | 24.3 (≈ 65.8 µM) | 18.2 | 17.5 (≈ 47.4 µM) |
| O=C1OCC(OCCOC(=O)c2ccc(Cl)c(Cl)c2)=C1c1ccccc1 | 95.4 (≈ 243 µM) | 22.7 (≈ 57.7 µM) | 19.9 (≈ 50.6 µM) | 33.4 | 2.9 (≈ 7.37 µM) |
| O=C1OCC(OCCOC(=O)c2ccccc2)=C1c1ccccc1 | > 100 | 13.4 (≈ 41.3 µM) | 17.8 (≈ 54.9 µM) | 12.8 | > 100 |
| O=C1OCC(OCCOC(=O)c2cc(O)cc(O)c2)=C1c1ccccc1 | > 100 | 14.4 (≈ 40.4 µM) | 2.2 (≈ 6.17 µM) | 6.7 | > 100 |
| O=C1OCC(OCCOC(=O)c2ccc(O)c(O)c2)=C1c1ccccc1 | > 100 | > 100 | 19.9 (≈ 55.8 µM) | 75.3 | > 100 |
| NC[C@H]1O[C@H](O[C@H]2[C@H](O)[C@@H](O[C@H]3O[C@H](CO)[C@@H](O)[C@H](N)[C@H]3O)[C@H](N)C[C@@H]2N)[C@H](O)[C@@H](O)[C@@H]1O [KANAMYCIN] | – | – | 1.5 (≈ 3.1 µM) | – | 3.5 (≈ 7.22 µM) |
| CCn1cc(C(=O)O)c(=O)c2cc(F)c(N3CCNCC3)cc21 [NORFLOXACIN] | – | 2.1 (≈ 6.58 µM) | – | – | – |
| O=C1OCC(OCCOC(=O)c2cccnc2)=C1c1ccccc1 | > 100 | 44.8 (≈ 138 µM) | 22.8 (≈ 70.1 µM) | 26 | 18.6 (≈ 57.2 µM) |
| O=C(Cc1ccc(Cl)cc1)OCCOC1=C(c2ccc(Cl)cc2)C(=O)OC1 | > 100 | 17.7 (≈ 43.5 µM) | 13.3 (≈ 32.7 µM) | 9.3 | 45.6 (≈ 112 µM) |
| O=C(Cc1ccc(Br)cc1)OCCOC1=C(c2ccccc2)C(=O)OC1 | > 100 | 22 (≈ 52.7 µM) | 15.4 (≈ 36.9 µM) | 48.1 | 78.7 (≈ 189 µM) |
| O=C(Cc1ccc(Br)cc1)OCCOC1=C(c2ccc(Cl)cc2)C(=O)OC1 | 13.1 (≈ 29 µM) | 20.6 (≈ 45.6 µM) | 13 (≈ 28.8 µM) | 16.7 | 14.3 (≈ 31.7 µM) |
| O=C1OCC(OCCOC(=O)c2ccc3cc(O)ccc3c2)=C1c1ccccc1 | > 100 | 15.8 (≈ 40.5 µM) | 16.1 (≈ 41.2 µM) | 16.8 | > 100 |
| O=C1OCC(OCCOC(=O)c2ccccc2O)=C1c1ccccc1 | > 100 | 47.8 (≈ 140 µM) | 24.9 (≈ 73.2 µM) | 41.4 | 15.7 (≈ 46.1 µM) |

| Structure (SMILES) | MIC50 (Candida albicans) [µg/mL] | MIC50 (Pseudomonas aeruginosa) [µg/mL] | MIC50 (Staphylococcus aureus) [µg/mL] | IC50 [1] [µM] | MIC50 (Escherichia coli) [µg/mL] |
| --- | --- | --- | --- | --- | --- |
| O=C1OCC(OCCOC(=O)c2cccc([N+](=O)[O-])c2)=C1c1ccccc1 | > 100 | > 100 | > 100 | > 100 | 9.4 (≈ 25.5 µM) |
| CCCCCC(=O)OCCOC1=C(c2ccccc2)C(=O)OC1 | 21.4 (≈ 67.2 µM) | 60.8 (≈ 191 µM) | 43 (≈ 135 µM) | 47.8 | > 100 |
| O=C1OCC(OCCOC(=O)c2ccc(Cl)cc2)=C1c1ccccc1 | 78.4 (≈ 219 µM) | 14.5 (≈ 40.4 µM) | 17.2 (≈ 47.9 µM) | 8.8 | > 100 |
| O=C1OCC(OCCOC(=O)c2ccc(Cl)cc2Cl)=C1c1ccccc1 | 22.9 (≈ 58.2 µM) | 21.3 (≈ 54.2 µM) | 18.2 (≈ 46.3 µM) | 16.5 | 12.8 (≈ 32.6 µM) |
| O=C(Cc1ccc(O)cc1)OCCOC1=C(c2ccccc2)C(=O)OC1 | > 100 | 68.1 (≈ 192 µM) | 22.5 (≈ 63.5 µM) | > 100 | 53.6 (≈ 151 µM) |
| CCCC(=O)OCCOC1=C(c2ccccc2)C(=O)OC1 | 88.7 (≈ 306 µM) | 98.1 (≈ 338 µM) | 41.3 (≈ 142 µM) | 84.6 | > 100 |
| CC(=O)N1CCN(c2ccc(OCC3COC(Cn4ccnc4)(c4ccc(Cl)cc4Cl)O3)cc2)CC1 (centres undefined) [KETOCONAZOLE] | 3.8 (≈ 7.15 µM) | – | – | – | – |
| O=C(Cc1cccc(Br)c1)OCCOC1=C(c2ccc(Cl)cc2)C(=O)OC1 | 4.2 (≈ 9.3 µM) | 4.6 (≈ 10.2 µM) | 13.6 (≈ 30.1 µM) | 3.5 | 16.6 (≈ 36.8 µM) |
| Cc1ccccc1C(=O)OCCOC1=C(c2ccccc2)C(=O)OC1 | > 100 | 90.2 (≈ 267 µM) | > 100 | > 100 | 19.3 (≈ 57 µM) |
| O=C1OCC(OCCOC(=O)c2ccc3ccccc3c2)=C1c1ccccc1 | > 100 | 18.1 (≈ 48.3 µM) | 21.9 (≈ 58.5 µM) | 17.7 | > 100 |
| O=C1OCC(OCCOC(=O)c2ccc(F)cc2)=C1c1ccccc1 | 18.1 (≈ 52.9 µM) | 13.8 (≈ 40.3 µM) | 8.2 (≈ 24 µM) | 7.5 | > 100 |
| O=C(Cc1ccc(F)cc1)OCCOC1=C(c2ccc(Cl)cc2)C(=O)OC1 | 15.6 (≈ 39.9 µM) | 13.2 (≈ 33.8 µM) | 14.9 (≈ 38.1 µM) | 5.7 | > 100 |
| O=C1OCC(OCCOC(=O)c2ccc(O)cc2O)=C1c1ccccc1 | > 100 | 36.7 (≈ 103 µM) | 15.3 (≈ 42.9 µM) | 50.2 | > 100 |
| O=C1OCC(OCCOC(=O)c2cccc(C(F)(F)F)c2)=C1c1ccccc1 | > 100 | 2.4 (≈ 6.12 µM) | 17.5 (≈ 44.6 µM) | 4.3 | 23.3 (≈ 59.4 µM) |
| CCCCCCCC(=O)OCCOC1=C(c2ccccc2)C(=O)OC1 | > 100 | 56.8 (≈ 164 µM) | > 100 | 41 | 48.8 (≈ 141 µM) |
| O=C1OCC(OCCOC(=O)c2cc(Cl)ccc2Cl)=C1c1ccccc1 | > 100 | 2.9 (≈ 7.37 µM) | 24.8 (≈ 63.1 µM) | 5.2 | 13.9 (≈ 35.3 µM) |
| O=C1OCC(OCCOC(=O)c2ccc([N+](=O)[O-])cc2)=C1c1ccccc1 | 2.7 (≈ 7.31 µM) | 11.4 (≈ 30.9 µM) | 24.5 (≈ 66.3 µM) | 5.2 | 5 (≈ 13.5 µM) |
| O=C1OCC(OCCOC(=O)c2ccc(O)cc2)=C1c1ccccc1 | 23 (≈ 67.6 µM) | 21.3 (≈ 62.6 µM) | 23.3 (≈ 68.5 µM) | 11.2 | 19.5 (≈ 57.3 µM) |
